We go through two compounds from ChEMBL document CHEMBL5653630, “Activation of the p53-MDM4 regulatory axis defines the anti-tumour response to PRMT5 inhibition through its role in regulating cellular splicing” (Sci Rep, 2018).

Assay [1] concerns Z-138. Kind of assay: Induction of apoptosis in human Z138 cells assessed as dead cells incubated for 6 days by annexin-V/FITC propidium iodide staining based flow cytometry analysis. Format: functional, cell-based. Particulars: dose 200.0 nM, time 6.0 day. (A flow cytometer gives signals particle by particle.)
The next assay has as its system HuCCT-1. Kind of assay: Antiproliferative activity against human HuCCT-1 cells assessed as cell growth inhibition incubated for 10 days. Format: functional. Particulars: HuCCT-1, 240 h, time 10 day. The essentials: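 Eurofins panel, 384-well. Cells kept in RPMI-1640 with 10% FBS, 2 mM L-alanyl-L-glutamine and 1 mM Na pyruvate, or in a special medium, at 37°C under 5% CO2. Compound added 24 h after seeding as 10 concentrations in 3.16-fold steps, 0.1% DMSO final. Medium replaced and compound re-dosed at 168 h. After 240 h, cells fixed and nuclei stained for imaging. gIC50 = growth midway between untreated cells and time-zero count.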

The target in assay [2] is Protein arginine N-methyltransferase 5 (Homo sapiens) (UniProt O14744). Kind of assay: Inhibition of PRMT5 in human Z138 cells assessed as full length MDM4 splicing at 200 to 1000 nM incubated for 3 days by RT-PCR analysis. Format: cell-based. Particulars: dose 200-1000 nM, time 3.0 day.
A further assay has as its system U-937. Briefly: Antiproliferative activity against human U-937 cells assessed as cell growth inhibition incubated for 6 days by celltiter-glo assay. Particulars: U-937, 144 h, time 6 day. Format: functional. The essentials:
(§1)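 Cells seeded in 384-well plates at an optimized density and held 24 h. CellTiter-Glo luminescence read at Day 0 and Day 6. Four-parameter fit. gIC50 = midpoint of the growth window between DMSO and T0. Curves required ≥1.5 population doublings.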
(Cellular ATP, detected with luciferase, serves as a proxy for viable cell number.)

In the next assay the test system is HT. Briefly: Antiproliferative activity against human HT cells assessed as cell growth inhibition incubated for 10 days. Format: functional. Particulars: 240 h, time 10 day. The essentials:
(§2)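 Outsourced panel run in 384-well plates. Cells were grown in RPMI-1640/10% FBS or a special medium at 37°C, 5% CO2. Compound was added 24 h after seeding as a 10-point, 3.16-fold series in 0.1% DMSO. Medium was refreshed and cells re-dosed at 168 h, with a time-zero plate kept. At 240 h cells were fixed, nuclei stained and imaged. gIC50 is growth midway between untreated and time zero, from a 4-parameter fit.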

Another assay deals with SW480. Briefly: Antiproliferative activity against human SW480 cells assessed as cell growth inhibition incubated for 10 days. Format: functional. To be noted: SW480, 240 h, time 10 day.
A further assay concerns SW1088. Kind of assay: Antiproliferative activity against human SW1088 cells assessed as cell growth inhibition incubated for 10 days. Format: functional. To be noted: SW1088, 240 h, time 10 day.
Assay [3] has as its system KATO III stomach cancer cell line. Briefly: Antiproliferative activity against human KATO III stomach cancer cell line assessed as cell growth inhibition incubated for 10 days. Format: functional. To be noted: 240 h, time 10 day. The essentials: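 Eurofins-panel 10-day assay in 384-well plates. Cells grown in RPMI-1640 with 10% FBS, 2 mM L-alanyl-L-glutamine and 1mM Na pyruvate, or a special medium, at 37°C in 5% CO₂. Compound added 24 h after seeding, 10-point 3.16-fold series in 0.1% DMSO. Medium replaced and compound re-dosed at 168 h. Nuclei fixed and stained after 240 h, then imaged to give a relative cell count. gIC50 is the concentration giving growth midway between untreated and time-zero counts, from a 4-parameter fit.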

The subject of a further assay is OE19. Kind of assay: Antiproliferative activity against human OE19 cells assessed as cell growth inhibition incubated for 10 days. To be noted: OE19, 240 h, time 10 day. Format: functional.
For a further assay, the system named is MCF7. Briefly: Antiproliferative activity against human MCF7 cells assessed as cell growth inhibition incubated for 6 days by celltiter-glo assay. Format: functional. To be noted: MCF7, 144 h, time 6 day. Summed up:
as §1

The nature of assay [4]: Antiproliferative activity against human SW579 cells assessed as cell growth inhibition incubated for 10 days. Format: functional. To be noted: SW579, 240 h, time 10 day.
A further assay has as its system COR-L23. Kind of assay: Antiproliferative activity against human COR-L23 cells assessed as cell growth inhibition incubated for 10 days. To be noted: COR-L23, 240 h, time 10 day. Format: functional. The essentials:
as §2

The test system of another assay is CAKI-1. Kind of assay: Antiproliferative activity against human CAKI-1 cells assessed as cell growth inhibition incubated for 10 days. Format: functional. Particulars: CAKI-1, 240 h, time 10 day. The essentials: (§3)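 Cells kept in RPMI-1640 with 10% FBS, 2 mM L-alanyl-L-glutamine and 1 mM Na pyruvate (or a special medium) at 37°C, 5% CO2. Compound added 24 h after seeding, 10 concentrations in 3.16-fold dilution, 0.1% DMSO final. Medium replaced and cells re-dosed at 168 h; 240 h incubation. Nuclei fixed, dye-stained and imaged. gIC50 = growth midway between untreated and time-zero cell counts, from a 4-parameter fit.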

The next assay has as its system SJRH30. Kind of assay: Antiproliferative activity against human SJRH30 cells assessed as cell growth inhibition incubated for 10 days. Format: functional. Particulars: SJRH30, 240 h, time 10 day.
Another assay concerns HepG2. Kind of assay: Antiproliferative activity against human HepG2 cells assessed as cell growth inhibition incubated for 10 days. To be noted: HepG2, 240 h, time 10 day. Format: functional. Summed up: as §2
Assay [5] deals with Protein arginine N-methyltransferase 5 (Homo sapiens) (UniProt O14744). Kind of assay: Inhibition of PRMT5 in human Z138 cells assessed as effect on snRNP B1 level by measuring fold change by LC-MS/MS analysis relative to control. Format: cell-based.
Another assay relates to Daoy. Briefly: Antiproliferative activity against human Daoy cells assessed as cell growth inhibition incubated for 10 days. Format: functional. Particulars: 240 h, time 10 day. The essentials: as §2
Another assay deals with SJSA-1. Kind of assay: Antiproliferative activity against human SJSA-1 cells assessed as cell growth inhibition incubated for 10 days. To be noted: SJSA-1, 240 h, time 10 day. Format: functional.
For another assay, the system named is A-375. Briefly: Antiproliferative activity against human A-375 cells assessed as cell growth inhibition incubated for 10 days. Format: functional. To be noted: A-375, 240 h, time 10 day. Summed up: as §3
Assay [6] concerns the target Protein arginine N-methyltransferase 5 (Homo sapiens) (UniProt O14744). Briefly: Inhibition of PRMT5 in human Z138 cells assessed as effect on FUBP1 level by measuring fold change by LC-MS/MS analysis relative to control. Format: cell-based.
The subject of the next assay is SK-MEL-28. Kind of assay: Antiproliferative activity against human SK-MEL-28 cells assessed as cell growth inhibition incubated for 10 days. To be noted: SK-MEL-28, 240 h, time 10 day. Format: functional.
The next assay deals with A549. Kind of assay: Antiproliferative activity against human A549 cells assessed as cell growth inhibition incubated for 10 days. Format: functional. To be noted: A549, 240 h, time 10 day. Summed up: as §3
Another assay has as its system L-428. Briefly: Antiproliferative activity against human L-428 cells assessed as cell growth inhibition incubated for 10 days. Format: functional. To be noted: L-428, 240 h, time 10 day.
The test system of another assay is CGTH-W-1. Kind of assay: Antiproliferative activity against human CGTH-W-1 cells assessed as cell growth inhibition incubated for 10 days. Format: functional. Particulars: CGTH-W-1, 240 h, time 10 day. Summed up: as §3
Assay [7] deals with Z-138. Briefly: Induction of cell cycle arrest in human Z138 cells expressing full length MDM4 assessed as accumulation of cells at G1 phase at 500 nM incubated for 4 days. Format: functional, cell-based. Particulars: time 4.0 day.
The test system of the next assay is SU.86.86. Kind of assay: Antiproliferative activity against human SU-86-86 cells assessed as cell growth inhibition incubated for 10 days. Format: functional. Particulars: SU.86.86, 240 h, time 10 day.
For a further assay, the system named is CRO-AP2. Kind of assay: Antiproliferative activity against human CRO-AP2 cells assessed as cell growth inhibition incubated for 10 days. Format: functional. To be noted: CRO-AP2, 240 h, time 10 day. The essentials:
as §2

The test system of the next assay is SW684. Briefly: Antiproliferative activity against human SW684 cells assessed as cell growth inhibition incubated for 10 days. Particulars: SW684, 240 h, time 10 day. Format: functional.
The next assay concerns COLO 320. Kind of assay: Antiproliferative activity against human COLO 320 cells assessed as cell growth inhibition incubated for 10 days. Format: functional. Particulars: COLO 320, 240 h, time 10 day. The essentials: as §3

Calls of active or inactive are those of the source. The calls are words filed in the database; no cut-off is given here.

Chain of Protein arginine N-methyltransferase 5 (Homo sapiens) (O14744 whole entry): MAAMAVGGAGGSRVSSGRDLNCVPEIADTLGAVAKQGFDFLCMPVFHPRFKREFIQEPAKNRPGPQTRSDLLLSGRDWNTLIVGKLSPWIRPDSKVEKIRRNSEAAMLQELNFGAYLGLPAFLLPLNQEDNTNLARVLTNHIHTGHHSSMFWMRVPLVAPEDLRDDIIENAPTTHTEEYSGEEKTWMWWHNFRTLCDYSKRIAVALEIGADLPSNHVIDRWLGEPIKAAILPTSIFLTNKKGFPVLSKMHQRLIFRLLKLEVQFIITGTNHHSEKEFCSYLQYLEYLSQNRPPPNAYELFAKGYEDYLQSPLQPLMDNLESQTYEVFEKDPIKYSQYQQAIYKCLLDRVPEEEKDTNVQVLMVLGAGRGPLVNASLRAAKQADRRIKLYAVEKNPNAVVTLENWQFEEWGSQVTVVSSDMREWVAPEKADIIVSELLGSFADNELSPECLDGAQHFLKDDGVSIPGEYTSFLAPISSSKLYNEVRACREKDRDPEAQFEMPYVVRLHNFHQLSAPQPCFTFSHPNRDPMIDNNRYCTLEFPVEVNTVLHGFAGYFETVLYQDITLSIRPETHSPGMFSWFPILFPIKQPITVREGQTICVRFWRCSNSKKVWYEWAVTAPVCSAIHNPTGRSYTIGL

For the compound `CC(=O)N1CCC(Nc2cc(C(=O)NC[C@H](O)CN3CCc4ccccc4C3)ncn2)CC1` [PEMRAMETOSTAT], in the assay with Z-138 [1], the Activity entry was “Dose-Dependent Effect”.

The GI50 is the concentration at which growth is held to half of that of the control. Regarding `O=C(NC[C@H](O)CN1CCc2ccccc2C1)c1ccnc(NC2CCC2)c1`, the concentration for 50% growth inhibition (GI50) is 225 nM in the assay with HuCCT-1; 49 nM with U-937; 206 nM with HT; 413 nM with SW480; 40.5 nM in the assay with SW1088; 16.7 nM in [3]. For the same compound, the GI50 stood at 98 nM in the assay with OE19; 215 nM in the assay on MCF7; 83.3 nM in assay [4]; 147 nM in the assay with COR-L23; 68.8 nM with CAKI-1; 472 nM with SJRH30. The GI50 came to 214 nM with HepG2; 270 nM in the assay with Daoy; 773 nM in the assay on SJSA-1; 79.6 nM with A-375; 239 nM in the assay with SK-MEL-28; 80.9 nM with A549. The GI50 in the assay on L-428 worked out at 330 nM; in the assay with CGTH-W-1 it was 82.2 nM; in the assay with SU.86.86, 934 nM; with CRO-AP2, 250 nM; in the assay with SW684 it was 1170 nM; in the assay on COLO 320 it was 80.3 nM. The inhibition result in [2] is “Active”. For the same compound, the fold change (FC) in assay [5] is -16.8; in assay [6], -6.6. Besides, in the assay with Z-138 [7], the outcome was Active.
